{"source": "ChEMBL document CHEMBL5104225", "about": "“Synthesis and structure-activity relationship studies of N-terminal analogues of the lipopeptide antibiotics brevicidine and laterocidine” (RSC Med Chem, 2022)", "assay_type_in_all_cases": "functional", "key": {"Staphylococcus aureus": {"test_system": "Staphylococcus aureus", "experiment": "Antibacterial activity against Staphylococcus aureus USA300 assessed as inhibition of bacterial growth incubated for 18 hrs by CLSI protocol based method", "how_it_was_run": "(§1)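 Single colonies from blood agar (16 h, 37 °C) grown in TSB at 37 °C, 220 rpm to OD600 ~0.5, then diluted in MHB to 2×10^5 CFU/mL. Mixed with serial MHB dilutions of DMSO stocks in polypropylene plates, sealed, and incubated 18 h at 37 °C, 600 rpm. MIC was taken as the lowest concentration with no visible growth; three technical replicates.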"}, "Escherichia coli [1]": {"test_system": "Escherichia coli", "experiment": "Antibacterial activity against Escherichia coli ATCC 25922 assessed as inhibition of bacterial growth incubated for 18 hrs by CLSI protocol based method", "how_it_was_run": "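Broth microdilution MIC. Strain streaked from glycerol stock on sheep blood agar (16 h, 37 °C); a colony was grown in TSB at 37 °C, 220 rpm, to OD600 about 0.5. Cells were diluted in MHB to 2×10^5 CFU/mL and added 1:1 to serial dilutions in MHB in polypropylene plates.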"}, "Pseudomonas aeruginosa": {"test_system": "Pseudomonas aeruginosa", "experiment": "Antibacterial activity against Pseudomonas aeruginosa PAO1 assessed as inhibition of bacterial growth incubated for 18 hrs by CLSI protocol based method", "how_it_was_run": "as §1"}, "Acinetobacter baumannii": {"test_system": "Acinetobacter baumannii", "experiment": "Antibacterial activity against Acinetobacter baumannii ATCC 17961 assessed as inhibition of bacterial growth incubated for 18 hrs by CLSI protocol based method", "how_it_was_run": "as §1"}, "Klebsiella pneumoniae": {"test_system": "Klebsiella pneumoniae", "experiment": "Antibacterial activity against Klebsiella pneumoniae ATCC 13883 assessed as inhibition of bacterial growth incubated for 18 hrs by CLSI protocol based method", "how_it_was_run": "as §1"}, "Escherichia coli [2]": {"test_system": "Escherichia coli", "experiment": "Antibacterial activity against colistin-resistant Escherichia coli ATCC 25922 carrying MCR-1 gene assessed as inhibition of bacterial growth incubated for 18 hrs by CLSI protocol based method", "how_it_was_run": "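Broth microdilution MIC. MCR-1 strain grown from glycerol stock in TSB with kanamycin (16 h, 37 °C, 220 rpm), diluted 100-fold in the same medium and grown to OD600 about 0.5. Cells were diluted in MHB to 2×10^5 CFU/mL and added 1:1 to serial dilutions in MHB. Incubated 18 h, 37 °C, 600 rpm; visual lowest no-growth concentration; three technical replicates.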"}}, "note": "Bridge positions count the residues as written; N and C are the ends. Square brackets hold non-standard residues; d marks the D form. Peptide text beside a SMILES is read from it. * marks the point of attachment. Palmitoyl = CCCCCCCCCCCCCCCC(=O)*; Lauroyl = CCCCCCCCCCCC(=O)*; Decanoyl = CCCCCCCCCC(=O)*; dOrn = NCCC[C@@H](N)C(=O)O; Octanoyl = CCCCCCCC(=O)*; Orn = NCCC[C@H](N)C(=O)O; Butyryl = CCCC(=O)*", "data": [{"smiles": "CCCCCCCCCCCC(=O)N[C@H](CO)C(=O)N[C@H](Cc1ccc(O)cc1)C(=O)N[C@H](Cc1c[nH]c2ccccc12)C(=O)N[C@H](CCCN)C(=O)N[C@@H](CCCN)C(=O)NCC(=O)N[C@H](CCCN)C(=O)N[C@@H](Cc1c[nH]c2ccccc12)C(=O)N[C@@H]1C(=O)N[C@@H]([C@@H](C)CC)C(=O)N[C@@H](CC(N)=O)C(=O)NCC(=O)NCC(=O)O[C@@H]1C", "note": "(Lauroyl-[dS][dY][dW][dOrn][Orn]G[dOrn]WTINGG; ester 9-C)", "values": [{"measurement": "MIC", "setting": "Staphylococcus aureus", "result": 32, "unit": "µg/mL"}, {"measurement": "MIC", "setting": "Escherichia coli [1]", "result": 4, "unit": "µg/mL"}, {"measurement": "MIC", "setting": "Pseudomonas aeruginosa", "result": 8, "unit": "µg/mL"}, {"measurement": "MIC", "setting": "Acinetobacter baumannii", "result": 2, "unit": "µg/mL"}, {"measurement": "MIC", "setting": "Klebsiella pneumoniae", "result": 8, "unit": "µg/mL"}, {"measurement": "MIC", "setting": "Escherichia coli [2]", "result": 4, "unit": "µg/mL"}]}, {"smiles": "CCCCCCCCCC(=O)N[C@H](CC(N)=O)C(=O)N[C@H](Cc1ccc(O)cc1)C(=O)N[C@H](Cc1c[nH]c2ccccc12)C(=O)N[C@H](CCCN)C(=O)N[C@@H](CCCN)C(=O)NCC(=O)N[C@H](CCCN)C(=O)N[C@@H](Cc1c[nH]c2ccccc12)C(=O)N[C@@H]1C(=O)N[C@@H]([C@@H](C)CC)C(=O)NCC(=O)N[C@@H](CO)C(=O)O[C@@H]1C", "note": "(Decanoyl-[dN][dY][dW][dOrn][Orn]G[dOrn]WTIGS; ester 9-C)", "values": [{"measurement": "MIC", "setting": "Staphylococcus aureus", "result": 32, "unit": "µg/mL"}, {"measurement": "MIC", "setting": "Escherichia coli [1]", "result": 4, "unit": "µg/mL"}, {"measurement": "MIC", "setting": "Pseudomonas aeruginosa", "result": 8, "unit": "µg/mL"}, {"measurement": "MIC", "setting": "Acinetobacter baumannii", "result": 4, "unit": "µg/mL"}, {"measurement": "MIC", "setting": "Klebsiella pneumoniae", "result": 4, "unit": "µg/mL"}, {"measurement": "MIC", "setting": "Escherichia coli [2]", "result": 4, "unit": "µg/mL"}]}, {"smiles": "CCCCCCCC(=O)N[C@H](CC(N)=O)C(=O)N[C@H](Cc1ccc(O)cc1)C(=O)N[C@H](Cc1c[nH]c2ccccc12)C(=O)N[C@H](CCCN)C(=O)N[C@@H](CCCN)C(=O)NCC(=O)N[C@H](CCCN)C(=O)N[C@@H](Cc1c[nH]c2ccccc12)C(=O)N[C@@H]1C(=O)N[C@@H]([C@@H](C)CC)C(=O)NCC(=O)N[C@@H](CO)C(=O)O[C@@H]1C", "note": "(Octanoyl-[dN][dY][dW][dOrn][Orn]G[dOrn]WTIGS; ester 9-C)", "values": [{"measurement": "MIC", "setting": "Staphylococcus aureus", "result": "> 32", "unit": "µg/mL"}, {"measurement": "MIC", "setting": "Escherichia coli [1]", "result": 16, "unit": "µg/mL"}, {"measurement": "MIC", "setting": "Pseudomonas aeruginosa", "result": 8, "unit": "µg/mL"}, {"measurement": "MIC", "setting": "Acinetobacter baumannii", "result": 16, "unit": "µg/mL"}, {"measurement": "MIC", "setting": "Klebsiella pneumoniae", "result": 16, "unit": "µg/mL"}, {"measurement": "MIC", "setting": "Escherichia coli [2]", "result": 16, "unit": "µg/mL"}]}, {"smiles": "CCCCCCCC(=O)N[C@H](CO)C(=O)N[C@H](Cc1ccc(O)cc1)C(=O)N[C@H](Cc1c[nH]c2ccccc12)C(=O)N[C@H](CCCN)C(=O)N[C@@H](CCCN)C(=O)NCC(=O)N[C@H](CCCN)C(=O)N[C@@H](Cc1c[nH]c2ccccc12)C(=O)N[C@@H]1C(=O)N[C@@H]([C@@H](C)CC)C(=O)N[C@@H](CC(N)=O)C(=O)NCC(=O)NCC(=O)O[C@@H]1C", "note": "(Octanoyl-[dS][dY][dW][dOrn][Orn]G[dOrn]WTINGG; ester 9-C)", "values": [{"measurement": "MIC", "setting": "Staphylococcus aureus", "result": "> 32", "unit": "µg/mL"}, {"measurement": "MIC", "setting": "Escherichia coli [1]", "result": 2, "unit": "µg/mL"}, {"measurement": "MIC", "setting": "Pseudomonas aeruginosa", "result": 2, "unit": "µg/mL"}, {"measurement": "MIC", "setting": "Acinetobacter baumannii", "result": 4, "unit": "µg/mL"}, {"measurement": "MIC", "setting": "Klebsiella pneumoniae", "result": 2, "unit": "µg/mL"}, {"measurement": "MIC", "setting": "Escherichia coli [2]", "result": 2, "unit": "µg/mL"}]}, {"smiles": "CCCCCCCCCC(=O)N[C@H](CO)C(=O)N[C@H](Cc1ccc(O)cc1)C(=O)N[C@H](Cc1c[nH]c2ccccc12)C(=O)N[C@H](CCCN)C(=O)N[C@@H](CCCN)C(=O)NCC(=O)N[C@H](CCCN)C(=O)N[C@@H](Cc1c[nH]c2ccccc12)C(=O)N[C@@H]1C(=O)N[C@@H]([C@@H](C)CC)C(=O)N[C@@H](CC(N)=O)C(=O)NCC(=O)NCC(=O)O[C@@H]1C", "note": "(Decanoyl-[dS][dY][dW][dOrn][Orn]G[dOrn]WTINGG; ester 9-C)", "values": [{"measurement": "MIC", "setting": "Staphylococcus aureus", "result": "> 32", "unit": "µg/mL"}, {"measurement": "MIC", "setting": "Escherichia coli [1]", "result": 2, "unit": "µg/mL"}, {"measurement": "MIC", "setting": "Pseudomonas aeruginosa", "result": 2, "unit": "µg/mL"}, {"measurement": "MIC", "setting": "Acinetobacter baumannii", "result": 2, "unit": "µg/mL"}, {"measurement": "MIC", "setting": "Klebsiella pneumoniae", "result": 2, "unit": "µg/mL"}, {"measurement": "MIC", "setting": "Escherichia coli [2]", "result": 2, "unit": "µg/mL"}]}, {"smiles": "CCCCCCCCCCCCCCCC(=O)N[C@H](CO)C(=O)N[C@H](Cc1ccc(O)cc1)C(=O)N[C@H](Cc1c[nH]c2ccccc12)C(=O)N[C@H](CCCN)C(=O)N[C@@H](CCCN)C(=O)NCC(=O)N[C@H](CCCN)C(=O)N[C@@H](Cc1c[nH]c2ccccc12)C(=O)N[C@@H]1C(=O)N[C@@H]([C@@H](C)CC)C(=O)N[C@@H](CC(N)=O)C(=O)NCC(=O)NCC(=O)O[C@@H]1C", "note": "(Palmitoyl-[dS][dY][dW][dOrn][Orn]G[dOrn]WTINGG; ester 9-C)", "values": [{"measurement": "MIC", "setting": "Staphylococcus aureus", "result": 32, "unit": "µg/mL"}, {"measurement": "MIC", "setting": "Escherichia coli [1]", "result": 32, "unit": "µg/mL"}, {"measurement": "MIC", "setting": "Pseudomonas aeruginosa", "result": 32, "unit": "µg/mL"}, {"measurement": "MIC", "setting": "Acinetobacter baumannii", "result": 4, "unit": "µg/mL"}, {"measurement": "MIC", "setting": "Klebsiella pneumoniae", "result": "> 32", "unit": "µg/mL"}, {"measurement": "MIC", "setting": "Escherichia coli [2]", "result": 32, "unit": "µg/mL"}]}, {"smiles": "CCCC(=O)N[C@H](CO)C(=O)N[C@H](Cc1ccc(O)cc1)C(=O)N[C@H](Cc1c[nH]c2ccccc12)C(=O)N[C@H](CCCN)C(=O)N[C@@H](CCCN)C(=O)NCC(=O)N[C@H](CCCN)C(=O)N[C@@H](Cc1c[nH]c2ccccc12)C(=O)N[C@@H]1C(=O)N[C@@H]([C@@H](C)CC)C(=O)N[C@@H](CC(N)=O)C(=O)NCC(=O)NCC(=O)O[C@@H]1C", "note": "(Butyryl-[dS][dY][dW][dOrn][Orn]G[dOrn]WTINGG; ester 9-C)", "values": [{"measurement": "MIC", "setting": "Staphylococcus aureus", "result": "> 32", "unit": "µg/mL"}, {"measurement": "MIC", "setting": "Escherichia coli [1]", "result": 16, "unit": "µg/mL"}, {"measurement": "MIC", "setting": "Pseudomonas aeruginosa", "result": 8, "unit": "µg/mL"}, {"measurement": "MIC", "setting": "Acinetobacter baumannii", "result": "> 32", "unit": "µg/mL"}, {"measurement": "MIC", "setting": "Klebsiella pneumoniae", "result": 32, "unit": "µg/mL"}, {"measurement": "MIC", "setting": "Escherichia coli [2]", "result": 32, "unit": "µg/mL"}]}]}
